Most compounds without a hit are left out; they make up all but 1.2% or so of the library.
FXIa inh – human FXIa protease inhibitors, primary screen, biochemical, 1536-well | Coagulation factor XI (Homo sapiens), P03951 | purified FXIa, Boc-Glu-Ala-Arg-AMC fluorogenic substrate | inhibition, % at 5 µM | 220,000 compounds, 0.14% hits;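 active = inhibition of at least 40%; inactive = inhibition below 40%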;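 note: fluorescence of freed AMC excited at 355 nm; 0% = enzyme without compound and 100% = no enzyme blank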
Thrombin inh – human alpha-thrombin inhibitors, primary screen, counter-screen for coagulation protease inhibitor project, biochemical, 1536-well, fluorogenic AMC substrate | AID 1046, 2008 | Prothrombin (Homo sapiens), P00734 | 220,000 compounds, 0.26% hits | Boc-VPR-AMC fluorogenic substrate cleavage | inhibition, % at 5 µM;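 active = inhibition at or above 40%; inactive = inhibition below 40%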;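 note: 0% = enzyme with no compound and 100% = wells without enzyme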
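Material: human alpha-thrombin protein; Also added: Boc-VPR-AMC substrate, 15 µM final; Timing: enzyme reaction carried out at room temperature; Signal: fluorescence, ex 355 nm, em 460 nm; Measure: % inhibition of thrombin; Controls: enzyme without compound as high, wells lacking enzyme as low.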
FXIIa inh 1536 – human FXIIa protease inhibitors, primary screen, biochemical, 1536-well | AID 800, 2007 | purified FXIIa, Boc-QGR-AMC fluorogenic substrate, 2 h | Coagulation factor XII (Homo sapiens), P00748 | inhibition, % at 5 µM | 220,000 compounds, 0.3% hits; in the data active = inhibition above about 40%;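 note: 0% = enzyme with no compound and 100% = blank without enzyme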
KLK5 inh – human KLK5 protease inhibitors, primary screen, biochemical, 1536-well. inhibition, % at 5 µM. recombinant hK5, fluorogenic AMC substrate cleavage. 210,000 compounds, 0.59% hits. AID 873, 2007. Kallikrein-5 (Homo sapiens), Q9Y337;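 active = inhibition of 40% or more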;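 note: 0% = enzyme controls without compound and 100% = no-enzyme blanks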
Target sequence (Q9Y337 67-293 limits assumed): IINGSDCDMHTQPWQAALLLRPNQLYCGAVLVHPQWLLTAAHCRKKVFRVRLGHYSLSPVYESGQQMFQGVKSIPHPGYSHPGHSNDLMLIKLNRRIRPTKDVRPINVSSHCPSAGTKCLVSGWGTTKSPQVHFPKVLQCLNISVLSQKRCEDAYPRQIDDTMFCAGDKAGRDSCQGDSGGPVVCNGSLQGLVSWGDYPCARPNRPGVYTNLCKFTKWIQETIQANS
S1P3 antag – S1P3 receptor antagonists, primary screen, cell-based | Sphingosine 1-phosphate receptor 3 (Homo sapiens), Q99500 | CHO S1P3 NFAT-BLA reporter, FRET fluorescence, antagonist mode | inhibition, % at 4.98 µM | 170,000 compounds, 0.27% hits;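 active = inhibition above the plate cutoff, the mean inhibition of test wells on that plate plus 3 SD, cut at about 28% in these data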;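 note: cells challenged with S1P at its EC80 of 0.8 µM; blue over green emission ratio from cleaved BLA substrate after 4 h stimulation; 0% = S1P-stimulated wells and 100% = unstimulated DMSO-only wells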
Target sequence (Q99500 whole entry, looked up): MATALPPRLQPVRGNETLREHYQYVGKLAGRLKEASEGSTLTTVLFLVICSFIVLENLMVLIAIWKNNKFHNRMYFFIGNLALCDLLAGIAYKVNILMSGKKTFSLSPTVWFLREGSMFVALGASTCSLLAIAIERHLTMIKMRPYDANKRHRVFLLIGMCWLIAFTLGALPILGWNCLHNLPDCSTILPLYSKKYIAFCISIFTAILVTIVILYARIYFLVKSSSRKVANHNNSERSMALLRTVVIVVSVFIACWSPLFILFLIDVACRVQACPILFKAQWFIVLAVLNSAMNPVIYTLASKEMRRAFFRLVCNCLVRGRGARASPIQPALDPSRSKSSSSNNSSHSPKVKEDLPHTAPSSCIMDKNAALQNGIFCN
DTT redox prof – compounds producing H2O2 with reducing agent – biochemical, NIH compound library profiling, artefact control for MLSCN library redox annotation, primary screen; DTT-dependent redox cycling H2O2, phenol red/HRP absorbance; 100% = 100 µM peroxide control, 0% = buffer; activation, % at 10 µM; 200,000 compounds, 0.03% hits;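 active = activation of at least 50% relative to the plate's high and low controls in the primary single-dose screen; inactive = activation below 50%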;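 note: compound incubated with DTT at 0.8 mM final as the reducing agent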
Numbers without * were called inactive; x = no result given.

SMILES | FXIa inh | Thrombin inh | FXIIa inh 1536 | KLK5 inh | S1P3 antag | DTT redox prof
Cc1cccc(N2C(=O)CS/C2=N\NC(=O)c2ccc(Br)cc2)c1C | 25 | 23 | 14 | 57* | x | 4
Cc1ccc(N(C(=O)C2CCCC2)C2C=CS(=O)(=O)C2)cc1 (stereo not drawn) | -7 | 2 | -3 | 114* | -9 | 2
O=C(Nc1cc(Cl)cc(Cl)c1)c1cnn2cccnc12 | 12 | 24 | 18 | 69* | x | 0
CN(C)S(=O)(=O)N1CCN(c2ccc([N+](=O)[O-])c(NC3CC3)c2)CC1 | -4 | -8 | 4 | -1 | 4 | 0
COc1cccc(C(=O)OCCN2CCOCC2)c1 | 51* | -3 | 32 | 36 | 19 | 0
Cc1ccc(S(=O)(=O)CCC(=O)Nc2ccc(F)cc2)cc1 | -7 | -5 | -7 | -16 | -19 | -1
C=CCSc1ncc(CO)n1Cc1ccccc1 | -4 | 4 | 4 | -6 | -11 | 0
Cc1cc(C)cc(NC(=O)c2ccc(Cn3nc(C)c(Cl)c3C)o2)c1 | 4 | 21 | 31 | 120* | x | 1
COc1ccc(C(=O)N(Cc2ccco2)Cc2cc3cc(C)ccc3[nH]c2=O)cc1OC | x | x | x | x | 2 | 1
COc1cccc(/C(O)=C2/C(=O)C(=O)N(CCCN3CCOCC3)C2c2ccncc2)c1 (stereo not drawn) | -3 | 1 | -4 | 117* | x | 2
COc1ccccc1N1CCN(C(=S)NC(=O)/C=C/c2ccccc2)CC1 | -4 | -6 | 1 | 14 | -5 | x
C=CCSc1nnc(-c2cc3c(-c4ccccc4)nn(C)c3s2)n1C | 5 | 16 | 18 | 52* | x | 3
CCOc1ccc(-c2nnc(N(CC)C(=O)C3CCC3)s2)cc1 | -2 | -5 | -10 | -10 | x | 3
NS(=O)(=O)c1ccc(NC(=S)NC(=O)c2ccco2)cc1 | -10 | -1 | 3 | -10 | 1 | 0
CC1Cc2ccccc2N1S(=O)(=O)c1cccc2nsnc12 (stereo not drawn) | 19 | 2 | 43* | 21 | -1 | 0
Cc1cccc(N2C(=O)CS/C2=N\NC(=O)c2cccnc2)c1C | -2 | -4 | 8 | 0 | -11 | -1
CCOc1ccccc1Nc1ncnc2c1cnn2-c1ccccc1 | x | x | x | x | 113* | x
C=CCc1cccc(/C=N/NC(=O)CNc2ccccc2)c1O | -11 | 46* | -2 | -27 | x | 0
CC(=O)NS(=O)(=O)c1ccc(NC(=S)NC(=O)c2ccco2)cc1 | 18 | 1 | 43* | 4 | x | -4
Oc1ccc(Cl)cc1/C=C/c1ccc2cccc(O)c2n1 | 33 | 49* | 39 | 34 | -13 | 1
CN(C)c1ccc(NC(=O)c2ccc(Cn3cc([N+](=O)[O-])cn3)cc2)cc1 | -3 | 97* | 6 | -1 | -13 | 0
O=C(Cn1c(/C=C/c2ccccc2)nc2ccccc21)Nc1ccc(F)cc1 | 21 | 10 | 40* | 16 | 1 | 0
Cc1cc(Nc2ccc(C)c(C)c2)n2nc(C)nc2n1 | 31 | -1 | 42* | -1 | -14 | 0
CN(Cc1ccccc1)c1nc2c(c(=O)[nH]c(=O)n2C)n1CCSc1ncccn1 | x | x | x | x | x | 2
CCCn1cnc2cc(NCc3cccc(OC)c3O)ccc21 | 5 | -2 | 19 | -5 | -24 | 0
SMILES | FXIa inh | Thrombin inh | FXIIa inh 1536 | KLK5 inh | S1P3 antag | DTT redox prof
COc1ccc(/C=N\NS(=O)(=O)c2ccc(Cl)cc2)cc1COc1ccccc1[N+](=O)[O-] | 8 | 85* | 19 | 47* | x | 1
O=C1CCc2cc(S(=O)(=O)NC(Cc3ccccc3)C(=O)N3CCN(c4ccccn4)CC3)ccc2N1 (stereo not drawn) | -1 | -7 | 10 | 5 | 8 | 0
CC(=O)NC(C)C(=O)OCC(=O)c1ccc(-c2ccccc2)cc1 (stereo not drawn) | 11 | -4 | 15 | -5 | -8 | -1
O=C(NCc1ccncc1)c1ccc(Br)o1 | 35 | 0 | 41* | 3 | -27 | 0
COc1ccc(Cl)cc1NC(=O)CN(C)CC(=O)Nc1ccc(C)cc1Br | -1 | 9 | 12 | -3 | -14 | 1
Cc1cc(-c2nc3ncccc3o2)ccc1NC(=S)NC(=O)C(C)C | 37 | 40* | x | 20 | -19 | 0
CN(CC(=O)NCCC1=CCCCC1)S(=O)(=O)c1ccc2c(c1)c(=O)n(C)c(=O)n2C | -1 | -2 | 17 | -1 | 74* | 0
O=C(/C=C/c1ccco1)Nc1cccc(S(=O)(=O)N2CCOCC2)c1 | -5 | -10 | 1 | -6 | -1 | 0
O=c1[nH]c2ccc(S(=O)(=O)Nc3ccc(-c4nnc5n4CCCCC5)cc3)cc2o1 | -3 | -11 | -2 | -24 | 66* | 2
Cc1ccc(C)c(N2CCN(C(=O)CN(C)S(=O)(=O)c3ccc4c(c3)CCC(=O)N4)CC2)c1 | -10 | -2 | -4 | 53* | -1 | -1
CCOC(=O)c1cc(C)n(-c2ccccc2)c1C | -10 | -3 | 8 | 30 | 9 | x
COc1ccccc1C(=O)CSc1ccccn1 | -2 | -4 | 8 | -3 | -12 | -1
CCN(CC(=O)NC1CCS(=O)(=O)C1)c1nc(-c2ccccc2)nc2ccccc12 (stereo not drawn) | 3 | 3 | -6 | -13 | 94* | 2
Cc1cc(NC(=O)CCC(=O)N(CC(=O)NC2CCCC2)Cc2ccc(F)cc2)no1 | 6 | 6 | 15 | 6 | 63* | -4
CCOC(=O)N1CCN(CC(O)COc2c(C)cccc2C)CC1 (stereo not drawn) | 9 | 4 | 23 | -14 | 6 | 1
COC(=O)c1ccccc1NC(=O)C1CC(=O)N(C2CCCCC2)C1 (stereo not drawn) | 1 | 28 | 14 | 64* | 7 | -3
CCCCc1nc2ccccc2c(=O)n1NC(=O)c1c(O)c2ccccc2n(C)c1=O | -5 | 12 | 5 | -2 | -3 | 0
CC1Cc2ccccc2N1C(=O)Cn1c(=O)oc2cc(S(=O)(=O)N3CCCCC3)ccc21 (stereo not drawn) | -3 | 2 | 3 | 14 | 81* | -1
Nc1nonc1-c1nc2ccccc2n1Cc1ccc(F)cc1Cl | -12 | -7 | 1 | 2 | 78* | 0
CCOC(=O)C(C(=O)NCc1ccc(C)cc1)c1ncc(C(F)(F)F)cc1Cl (stereo not drawn) | -18 | 4 | 22 | 2 | x | 1
Cn1c(-c2cccc([N+](=O)[O-])c2)cnc1NCc1ccc(C#N)cc1 | -2 | 5 | 4 | -6 | -11 | 0
O=C(c1ccco1)N1C(=O)c2cccc3cccc1c23 | -12 | -6 | -3 | 0 | 0 | 1
CCCCCc1ccc(OCCCC[n+]2ccc(C)cc2)c(CCCCC)c1 | 3 | 9 | 11 | 40* | 1 | 0

Compound activity from PubChem BioAssay.
